Compound activity from PubChem BioAssay.
STAT3 inh = reduces IL-6 driven STAT3 reporter signal | U3A cells, IL-6 STAT3-luciferase reporter, luminescence; host cell line lacks STAT1 | inhibition, % at 5.5 µM | 190,000 tested, 0.89% active | AID 862;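 active = inhibition above the mean inhibition across all screened compounds plus 3 SD, cut at about 44% in these data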
STAT3 act-1 = activators of IL-6 induced STAT3 signaling. U3A cells, IL-6 STAT3-luciferase reporter, luminescence; 100% = signal with IL-6 EC80 alone. activation (% of control), % at 5.6 µM. 190,000 tested, 0.91% active. AID 871;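 active = activation above the screen-wide mean of compound activation plus 3 SD, cut at about 130% in these data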
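System – human U3A cells carrying STAT3-luciferase construct · Probe or stimulus – Interleukin-6, 33 ng/mL · Schedule – compound 1 h, then IL-6 6 h at 37 °C · Signal – luminescence from STAT3-driven luciferase reporter · Evaluation – percent of IL-6-only median luminescence · Benchmarks – IL-6-only high control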
PPC-1+TRAIL kill = PPC-1 cancer cell killing with TRAIL present | cell killing (% activity), % at 4 µM or 5 µM | PPC-1 cells + TRAIL, ATPLite viability luminescence | 220,000 tested, 0.41% active;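 active = cell killing above 50% in the first pass at 4 µM, then a duplicate retest at 5 µM averaging 50% or more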
STAT1 blocker = inhibitors of IFN-gamma induced STAT1 signaling. NIH 3T3 STAT1-luciferase reporter, luminescence. inhibition, % at 5.5 µM. 200,000 tested, 0.35% active. AID 920;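 active = inhibition above a set limit, the mean inhibition across all tested compounds plus 3 SD, cut at about 34% in these data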
C8 TRAIL sens = caspase-8 TRAIL sensitization; NB7+C8 cells + TRAIL, ATPlite viability luminescence; inhibition (viability loss, TRAIL sensitization), % at 10 µM; 360,000 tested, 1% active;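 active = compounds causing at least 50% loss of cell viability in the single-dose screen, relative to plate controls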
STAT3 act-2 = confirmation of STAT3 signaling activators. AID 1267. U3A STAT3-luciferase reporter, IL-6 potentiation, luminescence; U3A cells lack STAT1; 100 means same as IL-6 alone. shares compounds with STAT3 act-1. potentiation (% of control), % at 5.7 µM. 1,200 tested, 64% active;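 active = percent activation of the STAT3 luciferase reporter above a set limit taken from the earlier primary screen, cut at about 130% in these data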
NFkB act 2 = NF-kappaB activation in STAT3 activator counter-screen | human cells, NF-kappaB reporter activation | 1,200 tested, 11% active | activation (% of control), % at 5.7 µM | shares compounds with STAT3 act-1 | AID 1309; in the data active = activation above about 120%;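 note: reporter induced by TNF-alpha stimulation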
STAT1 act = STAT1 activation in STAT3 activator counter-screen. shares compounds with STAT3 act-1. NIH 3T3 STAT1-luciferase reporter, IFN-gamma, luminescence. activation (% of control), % at 5.7 µM. 1,200 tested, 13% active. AID 1318;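 active = activation above the solvent-only control well mean plus 3 SD, set per screening run, cut at about 120% in these data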
Each line names hits and unclear results; the compound was inactive in the other large screens (follow-up assays come after a bar, where shown). Rows were chosen to be rich in hits. Some 1.8% of all compounds tested hit in one or more screens of this group.

CCc1cc(CN2CCOCC2)c(NC(=O)c2ccccc2)s1	STAT3 act-1 139 | STAT3 act-2 143 | NFkB act 2 inactive | STAT1 act inactive
CCN(CC)CCNC(=O)c1cc2c(-c3ccc(Cl)cc3)nn(C)c2s1	STAT3 act-1 177 | STAT3 act-2 165 | NFkB act 2 inactive | STAT1 act inactive
COc1ccc(-c2ccc(-c3nnc(-c4cc(OC)ccc4OC)o3)cc2)cc1	STAT3 act-1 138 | STAT3 act-2 inactive | NFkB act 2 inactive | STAT1 act inactive
O=C1OCC2=C1C(c1ccc(F)cc1)c1cc3c(cc1N2)OCCO3 (stereo not given)	STAT3 act-1 138.3 | STAT3 act-2 inactive | NFkB act 2 inactive | STAT1 act inactive
O=C(Nc1nc2ccc(Br)cc2s1)c1ccco1	none (no result: STAT3 inh, STAT3 act-1, PPC-1+TRAIL kill, STAT1 blocker)
COc1ccc(S(=O)(=O)N2CCN(c3ccc4nnc(-c5ccccc5)n4n3)CC2)cc1	STAT3 act-1 142.8, C8 TRAIL sens 53.9 | STAT3 act-2 inactive | NFkB act 2 inactive | STAT1 act inactive
O=C(Nc1cccnc1)c1ccc(-c2ccccc2)cc1	none
CC(C)C(C(=O)NCC1CCCO1)N(C(=O)CNS(=O)(=O)c1ccccc1)c1ccc(F)cc1 (stereo not given)	none (no result: STAT3 inh, STAT3 act-1, PPC-1+TRAIL kill, STAT1 blocker)
COc1ccc(C)cc1S(=O)(=O)N(C)CC(=O)NC1CCCCCC1	STAT3 act-1 136 | STAT3 act-2 inactive | NFkB act 2 inactive | STAT1 act inactive
COc1ccc(OCC(=O)Nc2c(C)ccc3nsnc23)cc1	none (no result: STAT3 inh, STAT3 act-1, PPC-1+TRAIL kill, STAT1 blocker)
COc1ccccc1N(Cc1cc(=O)[nH]c2ccccc12)C(=O)c1cccc([N+](=O)[O-])c1	none (no result: STAT3 inh, STAT3 act-1, STAT1 blocker)
COc1ccc(/C=N/Nc2ccc([N+](=O)[O-])cc2)cc1O	none (no result: STAT3 inh, STAT3 act-1, PPC-1+TRAIL kill, STAT1 blocker)
CC(=O)c1ccc(N2CCN(C3CCC(C(C)(C)C)CC3)CC2)cc1 (stereo not given)	none (no result: STAT3 inh, STAT3 act-1, PPC-1+TRAIL kill, STAT1 blocker)
O=C(CSc1c(F)c(F)cc(F)c1F)Nc1ccc(C2SCCS2)cc1	none (no result: STAT3 inh, STAT3 act-1, STAT1 blocker)
CC(=O)Cc1cc(O)c2ccccc2c1OC(=O)c1ccc(Br)cc1	none (no result: STAT3 inh, STAT3 act-1, STAT1 blocker)
CCOC(=O)c1c(NC(=O)COc2ccccc2C#N)sc2c1CC(C)(C)NC2(C)C	none (no result: STAT3 inh, STAT3 act-1, PPC-1+TRAIL kill, STAT1 blocker)
Cc1ccc(C(=O)NCC(=O)Nc2ccc3c(c2)CCC3)cc1	none (no result: STAT3 inh, STAT3 act-1, PPC-1+TRAIL kill, STAT1 blocker)
COCCCNc1ccn2nc(-c3cccc(Cl)c3)cc2n1	none (no result: STAT3 inh, STAT3 act-1, PPC-1+TRAIL kill, STAT1 blocker)
CCCc1cc2c(=O)c(-c3nc4ccccc4s3)c(COCC(=O)O)oc2cc1O	STAT3 act-1 151 | STAT3 act-2 146 | NFkB act 2 inactive | STAT1 act inactive
C/C(=N\Nc1nc2c(s1)CCCC2)c1ccc(Cl)cc1	STAT3 act-1 158 | STAT3 act-2 inactive | NFkB act 2 122 | STAT1 act inactive
O=C(CSc1nnc(NC(=O)c2ccccc2F)s1)NC1CCCC1	none (no result: STAT3 inh, STAT3 act-1, PPC-1+TRAIL kill, STAT1 blocker)
CC(C)C(NC(=O)c1ccccc1NC(=O)c1ccco1)C(=O)NNC(=O)c1ccncc1 (stereo not given)	none (no result: STAT3 inh, STAT3 act-1, STAT1 blocker)
COc1ccc(OC)c(-c2nnc(NC(=O)C(C)Sc3nncn3C)s2)c1 (stereo not given)	STAT3 act-1 140 | STAT3 act-2 inactive | NFkB act 2 inactive | STAT1 act inactive
N#Cc1c(C(F)(F)F)cc(C2CC2)nc1N1CCCC1	STAT3 act-1 148 | STAT3 act-2 inactive | NFkB act 2 inactive | STAT1 act inactive
Cc1noc(/C=C/Nc2ccc(F)cc2F)c1[N+](=O)[O-]	none
CSc1ncc(CN2CCc3c([nH]c4ccccc34)C2c2cccc(O)c2)cn1 (stereo not given)	STAT3 act-1 154.3 | STAT3 act-2 146.6 | NFkB act 2 inactive | STAT1 act inactive
N/C(=N\NC(=O)c1ccc(F)cc1)c1cc2ccccc2oc1=O	STAT3 act-1 146 | STAT3 act-2 142 | NFkB act 2 inactive | STAT1 act inactive
CCOC(=O)c1[nH]c2ccccc2c1NC(=S)Nc1ccccc1	STAT3 act-1 157 | STAT3 act-2 163 | NFkB act 2 inactive | STAT1 act inactive
CCN(CC)S(=O)(=O)c1ccc(-c2nnc3sc4cccc(C)c4n23)cc1	STAT3 act-1 148 | STAT3 act-2 160 | NFkB act 2 inactive | STAT1 act inactive
Cc1cc(C(=O)N2CCc3c([nH]c4ccccc34)C2c2cccc(Cl)c2)nn1C (stereo not given)	STAT3 act-1 153 | STAT3 act-2 202 | NFkB act 2 inactive | STAT1 act 122
COc1ccc(NC(=O)c2ccc(N3CCCC3=O)cc2)cc1Cl	none (no result: STAT3 inh, STAT3 act-1, PPC-1+TRAIL kill, STAT1 blocker)
S=C(Nc1ccc(Cl)cc1)Nc1cccc2cnccc12	STAT3 act-1 147 | STAT3 act-2 144 | NFkB act 2 inactive | STAT1 act inactive
Cn1nc(-c2ccc(Cl)cc2)c2cc(C(=O)NCCN3CCOCC3)sc21	STAT3 act-1 145 | STAT3 act-2 152 | NFkB act 2 inactive | STAT1 act inactive
COC(=O)c1[nH]c2cc(C)ccc2c1NC(=O)CN1CCCc2ccccc21	STAT3 act-1 156 | STAT3 act-2 143 | NFkB act 2 inactive | STAT1 act 137
CCN(CC)N=Nc1ccc(S(=O)(=O)Nc2c(C)n(C)n(-c3ccccc3)c2=O)cc1	none (no result: STAT3 inh, STAT3 act-1, PPC-1+TRAIL kill, STAT1 blocker)
CCSc1ccc([C@@H]2[C@@H]3C(=O)N(C)C(=O)[C@@H]3[C@]3(C(=O)OC)CCCCN23)cc1	none (no result: STAT3 inh, STAT3 act-1, PPC-1+TRAIL kill, STAT1 blocker)
CC(NCc1ccc(S(N)(=O)=O)cc1)C(=O)Nc1cccc(Cl)c1 (stereo not given)	none (no result: STAT3 inh, STAT3 act-1, STAT1 blocker)
Cc1cc(NC(=O)Cc2cccs2)no1	STAT3 act-1 143 | STAT3 act-2 inactive | NFkB act 2 inactive | STAT1 act inactive
Cc1nc2c(oc3ccccc32)c(=O)o1	STAT3 act-1 174 | STAT3 act-2 159 | NFkB act 2 inactive | STAT1 act inactive
CCCn1c2ccccc2c2nnc(SCC(=O)OC)nc21	none
Cn1nc(-c2ccc(Cl)cc2)c2cc(C(=O)NC3CC3)sc21	STAT3 act-1 174 | STAT3 act-2 185 | NFkB act 2 123 | STAT1 act 135
CCNC(=O)c1ccc(=O)n(Cc2ccc(Cl)cc2Cl)c1	none (no result: STAT3 inh, STAT3 act-1, PPC-1+TRAIL kill, STAT1 blocker)
CCOC(=O)c1[nH]c2ccccc2c1NC(=S)Nc1cccc(C)c1	STAT3 act-1 163 | STAT3 act-2 155 | NFkB act 2 inactive | STAT1 act inactive
Cn1nc(-c2ccc(Cl)cc2)c2cc(C(=O)NCCCN3CCOCC3)sc21	STAT3 act-1 155 | STAT3 act-2 134 | NFkB act 2 inactive | STAT1 act inactive
O=C(COC(=O)c1ccc(F)c(S(=O)(=O)N2CCOCC2)c1)NCc1ccc(F)cc1	none (no result: STAT3 inh, STAT3 act-1, PPC-1+TRAIL kill, STAT1 blocker)
